Data from ChEMBL document CHEMBL4364301 (Eur J Med Chem, 2019).

What was measured:
Assay type in all cases: functional
DU-145 [1] = experiment: Antiproliferative activity against human DU145 cells assessed as reduction in cell growth incubated for 96 hrs by propidium iodide based 2D monolayer assay; conditions: DU-145, 96 h
Procedure, shortened: (§1)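 After 24 h recovery, compound in medium or medium alone (control wells) was added at 10 half-log concentrations from 0.0032 to 100 µM, in triplicate, with at most 0.3% DMSO. After 96 h, wells were PBS-washed, stained with 7 µg/ml PI and 0.1% Triton X-100, and fluorescence read at 530/620 nm. IC50 came from a 4-parameter fit, geometric mean.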

CWR22R [2] = experiment: Antiproliferative activity against human 22Rv1 cells assessed as reduction in cell growth incubated for 96 hrs by propidium iodide based 2D monolayer assay; conditions: 22Rv1, 96 h; procedure, shortened: as §1
LNCaP [3] = experiment: Antiproliferative activity against human LNCAP cells assessed as reduction in cell growth incubated for 96 hrs by propidium iodide based 2D monolayer assay; procedure, shortened: as §1
VCaP [4] = experiment: Antiproliferative activity against human VCaP cells assessed as reduction in cell growth incubated for 96 hrs by propidium iodide based 2D monolayer assay
Procedure, shortened: (§2)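 VCaP cells in RPMI 1640 with 10% FCS at 37 °C, 5% CO2, seeded 4,000–20,000 cells/well and left 24 h before dosing. Compounds from DMSO stocks were diluted in half-log steps in medium, 10 concentrations 0.0032–100 μM, triplicate wells, max 0.3% DMSO. After 96 h, cells were washed, stained with 7 μg/ml propidium iodide plus 0.1% Triton X-100 for 1–2 h at room temperature, and fluorescence read at ex 530/em 620 nm.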

VCaP [5] = experiment: Antiproliferative activity against human VCaP cells assessed as T/C value at 1 x 10^-2 uM incubated for 96 hrs by propidium iodide based 2D monolayer assay
Procedure, shortened: as §1, with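 “Cells were kept in RPMI 1640 with 25 mM HEPES, 10% FCS and gentamicin at 37 °C under 5% CO2, and plated at 4,000-20,000 cells/well. After 24” for “After 24”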

VCaP [6] = experiment: Antiproliferative activity against human VCaP cells assessed as T/C value at 3.2 x 10^-2 uM incubated for 96 hrs by propidium iodide based 2D monolayer assay; procedure, shortened: as §2
VCaP [7] = experiment: Antiproliferative activity against human VCaP cells assessed as T/C value at 1 x 10^-1 uM incubated for 96 hrs by propidium iodide based 2D monolayer assay
Procedure, shortened: as §1, with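 “Cells were kept in RPMI 1640 with 25 mM HEPES, 10% FCS and gentamicin at 37 °C under 5% CO2, and plated at 4,000-20,000 cells/well. After 24” for “After 24”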

VCaP [8] = experiment: Antiproliferative activity against human VCaP cells assessed as T/C value at 3.2 x 10^-1 uM incubated for 96 hrs by propidium iodide based 2D monolayer assay; procedure, shortened: as §2
VCaP [9] = experiment: Antiproliferative activity against human VCaP cells assessed as T/C value at 1 uM incubated for 96 hrs by propidium iodide based 2D monolayer assay
Procedure, shortened: as §1, with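 “Cells were kept in RPMI 1640 with 25 mM HEPES, 10% FCS and gentamicin at 37 °C under 5% CO2, and plated at 4,000-20,000 cells/well. After 24” for “After 24”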

VCaP [10] = experiment: Antiproliferative activity against human VCaP cells assessed as T/C value at 3.2 uM incubated for 96 hrs by propidium iodide based 2D monolayer assay
Procedure, shortened: as §1, with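 “Cells were kept in RPMI 1640 with 25 mM HEPES, 10% FCS and gentamicin at 37 °C under 5% CO2, and plated at 4,000-20,000 cells/well. After 24” for “After 24”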

VCaP [11] = experiment: Antiproliferative activity against human VCaP cells assessed as T/C value at 3.2 x 10^1 uM incubated for 96 hrs by propidium iodide based 2D monolayer assay; procedure, shortened: as §2
VCaP [12] = experiment: Antiproliferative activity against human VCaP cells assessed as T/C value at 1 x 10^2 uM incubated for 96 hrs by propidium iodide based 2D monolayer assay
Procedure, shortened: as §1, with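 “Cells were kept in RPMI 1640 with 25 mM HEPES, 10% FCS and gentamicin at 37 °C under 5% CO2, and plated at 4,000-20,000 cells/well. After 24” for “After 24”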

LNCaP [13] = experiment: Antiproliferative activity against human LNCAP cells assessed as T/C value at 1 x 10^-2 uM incubated for 96 hrs by propidium iodide based 2D monolayer assay
Procedure, shortened: as §1, with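 “Cells were kept in RPMI 1640 with 25 mM HEPES, 10% FCS and gentamicin at 37 °C under 5% CO2, and plated at 4,000-20,000 cells/well. After 24” for “After 24”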

LNCaP [14] = experiment: Antiproliferative activity against human LNCAP cells assessed as T/C value at 3.2 x 10^-2 uM incubated for 96 hrs by propidium iodide based 2D monolayer assay
Procedure, shortened: as §1, with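 “Cells were kept in RPMI 1640 with 25 mM HEPES, 10% FCS and gentamicin at 37 °C under 5% CO2, and plated at 4,000-20,000 cells/well. After 24” for “After 24”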

LNCaP [15] = experiment: Antiproliferative activity against human LNCAP cells assessed as T/C value at 1 uM incubated for 96 hrs by propidium iodide based 2D monolayer assay
Procedure, shortened: as §1, with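 “Cells were kept in RPMI 1640 with 25 mM HEPES, 10% FCS and gentamicin at 37 °C under 5% CO2, and plated at 4,000-20,000 cells/well. After 24” for “After 24”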

LNCaP [16] = experiment: Antiproliferative activity against human LNCAP cells assessed as T/C value at 3.2 uM incubated for 96 hrs by propidium iodide based 2D monolayer assay
Procedure, shortened: as §1, with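 “Cells were kept in RPMI 1640 with 25 mM HEPES, 10% FCS and gentamicin at 37 °C under 5% CO2, and plated at 4,000-20,000 cells/well. After 24” for “After 24”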

LNCaP [17] = experiment: Antiproliferative activity against human LNCAP cells assessed as T/C value at 3.2 x 10^1 uM incubated for 96 hrs by propidium iodide based 2D monolayer assay
Procedure, shortened: as §1, with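 “Cells were kept in RPMI 1640 with 25 mM HEPES, 10% FCS and gentamicin at 37 °C under 5% CO2, and plated at 4,000-20,000 cells/well. After 24” for “After 24”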

CWR22R [18] = experiment: Antiproliferative activity against human 22Rv1 cells assessed as T/C value at 3.2 x 10^-3 uM incubated for 96 hrs by propidium iodide based 2D monolayer assay
Procedure, shortened: as §1, with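 “Cells were kept in RPMI 1640 with 25 mM HEPES, 10% FCS and gentamicin at 37 °C under 5% CO2, and plated at 4,000-20,000 cells/well. After 24” for “After 24”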

CWR22R [19] = experiment: Antiproliferative activity against human 22Rv1 cells assessed as T/C value at 1 x 10^-2 uM incubated for 96 hrs by propidium iodide based 2D monolayer assay
Procedure, shortened: as §1, with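 “Cells were kept in RPMI 1640 with 25 mM HEPES, 10% FCS and gentamicin at 37 °C under 5% CO2, and plated at 4,000-20,000 cells/well. After 24” for “After 24”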

CWR22R [20] = experiment: Antiproliferative activity against human 22Rv1 cells assessed as T/C value at 3.2 x 10^-1 uM incubated for 96 hrs by propidium iodide based 2D monolayer assay
Procedure, shortened: as §1, with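 “Cells were kept in RPMI 1640 with 25 mM HEPES, 10% FCS and gentamicin at 37 °C under 5% CO2, and plated at 4,000-20,000 cells/well. After 24” for “After 24”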

CWR22R [21] = experiment: Antiproliferative activity against human 22Rv1 cells assessed as T/C value at 1 uM incubated for 96 hrs by propidium iodide based 2D monolayer assay
Procedure, shortened: as §1, with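 “Cells were kept in RPMI 1640 with 25 mM HEPES, 10% FCS and gentamicin at 37 °C under 5% CO2, and plated at 4,000-20,000 cells/well. After 24” for “After 24”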

CWR22R [22] = experiment: Antiproliferative activity against human 22Rv1 cells assessed as T/C value at 3.2 uM incubated for 96 hrs by propidium iodide based 2D monolayer assay
Procedure, shortened: as §1, with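 “Cells were kept in RPMI 1640 with 25 mM HEPES, 10% FCS and gentamicin at 37 °C under 5% CO2, and plated at 4,000-20,000 cells/well. After 24” for “After 24”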

CWR22R [23] = experiment: Antiproliferative activity against human 22Rv1 cells assessed as T/C value at 1 x 10^1 uM incubated for 96 hrs by propidium iodide based 2D monolayer assay
Procedure, shortened: as §1, with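 “Cells were kept in RPMI 1640 with 25 mM HEPES, 10% FCS and gentamicin at 37 °C under 5% CO2, and plated at 4,000-20,000 cells/well. After 24” for “After 24”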

CWR22R [24] = experiment: Antiproliferative activity against human 22Rv1 cells assessed as T/C value at 3.2 x 10^1 uM incubated for 96 hrs by propidium iodide based 2D monolayer assay
Procedure, shortened: as §1, with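 “Cells were kept in RPMI 1640 with 25 mM HEPES, 10% FCS and gentamicin at 37 °C under 5% CO2, and plated at 4,000-20,000 cells/well. After 24” for “After 24”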

DU-145 [25] = experiment: Antiproliferative activity against human DU145 cells assessed as T/C value at 3.2 x 10^-3 uM incubated for 96 hrs by propidium iodide based 2D monolayer assay; procedure, shortened: as §1
DU-145 [26] = experiment: Antiproliferative activity against human DU145 cells assessed as T/C value at 3.2 x 10^-2 uM incubated for 96 hrs by propidium iodide based 2D monolayer assay; procedure, shortened: as §1
DU-145 [27] = experiment: Antiproliferative activity against human DU145 cells assessed as T/C value at 3.2 x 10^-1 uM incubated for 96 hrs by propidium iodide based 2D monolayer assay; procedure, shortened: as §1
DU-145 [28] = experiment: Antiproliferative activity against human DU145 cells assessed as T/C value at 1 uM incubated for 96 hrs by propidium iodide based 2D monolayer assay; procedure, shortened: as §1
DU-145 [29] = experiment: Antiproliferative activity against human DU145 cells assessed as T/C value at 3.2 uM incubated for 96 hrs by propidium iodide based 2D monolayer assay
Procedure, shortened: as §1, with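 “Cells were kept in RPMI 1640 with 25 mM HEPES, 10% FCS and gentamicin at 37 °C under 5% CO2, and plated at 4,000-20,000 cells/well. After 24” for “After 24”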

DU-145 [30] = experiment: Antiproliferative activity against human DU145 cells assessed as T/C value at 1 x 10^1 uM incubated for 96 hrs by propidium iodide based 2D monolayer assay; procedure, shortened: as §1
DU-145 [31] = experiment: Antiproliferative activity against human DU145 cells assessed as T/C value at 3.2 x 10^1 uM incubated for 96 hrs by propidium iodide based 2D monolayer assay
Procedure, shortened: as §1, with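 “Cells were kept in RPMI 1640 with 25 mM HEPES, 10% FCS and gentamicin at 37 °C under 5% CO2, and plated at 4,000-20,000 cells/well. After 24” for “After 24”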

DU-145 [32] = experiment: Antiproliferative activity against human DU145 cells assessed as T/C value at 1 x 10^2 uM incubated for 96 hrs by propidium iodide based 2D monolayer assay
Procedure, shortened: as §1, with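 “Cells were kept in RPMI 1640 with 25 mM HEPES, 10% FCS and gentamicin at 37 °C under 5% CO2, and plated at 4,000-20,000 cells/well. After 24” for “After 24”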

SMILES	IC50 (DU-145 [1])	IC70 (DU-145 [1])	IC50 (CWR22R [2])	IC70 (CWR22R [2])	IC50 (LNCaP [3])	IC70 (LNCaP [3])	IC50 (VCaP [4])	IC70 (VCaP [4])	T/C (VCaP [5])	T/C (VCaP [6])	T/C (VCaP [7])	T/C (VCaP [8])	T/C (VCaP [9])	T/C (VCaP [10])	T/C (VCaP [11])	T/C (VCaP [12])	T/C (LNCaP [13])	T/C (LNCaP [14])	T/C (LNCaP [15])	T/C (LNCaP [16])	further results
CC(O)(CSc1cc(C(F)(F)F)cc(C(F)(F)F)c1)C(=O)Nc1cccc(C(F)(F)C(F)(F)F)c1 (racemic)	8.9 µM	9.6 µM	4.2 µM	5.41 µM	3.9 µM	4.68 µM	8.6 µM	11.7 µM	107%	98%	115%	109%	93%	102%	20%	11%	93%	99%	107%	72%	T/C (LNCaP [17]): 6%; T/C (CWR22R [18]): 104%; T/C (CWR22R [19]): 109%; T/C (CWR22R [20]): 107%; T/C (CWR22R [21]): 107%; T/C (CWR22R [22]): 75%; T/C (CWR22R [23]): 9%; T/C (CWR22R [24]): 7%; T/C (DU-145 [25]): 117%; T/C (DU-145 [26]): 123%; T/C (DU-145 [27]): 135%; T/C (DU-145 [28]): 134%; T/C (DU-145 [29]): 133%; T/C (DU-145 [30]): 22%; T/C (DU-145 [31]): 8%; T/C (DU-145 [32]): 2%
CC(O)(COc1cc(C(F)(F)F)cc(C(F)(F)F)c1)C(=O)Nc1ccc(S(F)(F)(F)(F)F)cc1 (racemic)	8.6 µM	9.21 µM	7 µM	8.27 µM	2.3 µM	2.97 µM	2.6 µM	4.53 µM	95%	95%	99%	87%	88%	37%	6%	5%	88%	100%	90%	26%	T/C (LNCaP [17]): 2%; T/C (CWR22R [18]): 106%; T/C (CWR22R [19]): 99%; T/C (CWR22R [20]): 109%; T/C (CWR22R [21]): 108%; T/C (CWR22R [22]): 103%; T/C (CWR22R [23]): 16%; T/C (CWR22R [24]): 8%; T/C (DU-145 [25]): 102%; T/C (DU-145 [26]): 105%; T/C (DU-145 [27]): 113%; T/C (DU-145 [28]): 118%; T/C (DU-145 [29]): 117%; T/C (DU-145 [30]): 15%; T/C (DU-145 [31]): 5%; T/C (DU-145 [32]): 1%
